Data taken from ChEMBL document CHEMBL1124458, “Electrophilic derivatives of purines as irreversible inhibitors of A1 adenosine receptors” (J Med Chem, 1989).

Experiments:
Adenosine receptor A1 [1] = target: T1, Adenosine receptor A1 (Rattus norvegicus, UniProt P25099); test: Affinity for adenosine A1 receptor using [3H]N6-(phenylisopropyl)adenosine (R)-[3H]-PIA as a radioligand in rat brain.; format: tissue-based
T1 sequence (P25099 whole entry): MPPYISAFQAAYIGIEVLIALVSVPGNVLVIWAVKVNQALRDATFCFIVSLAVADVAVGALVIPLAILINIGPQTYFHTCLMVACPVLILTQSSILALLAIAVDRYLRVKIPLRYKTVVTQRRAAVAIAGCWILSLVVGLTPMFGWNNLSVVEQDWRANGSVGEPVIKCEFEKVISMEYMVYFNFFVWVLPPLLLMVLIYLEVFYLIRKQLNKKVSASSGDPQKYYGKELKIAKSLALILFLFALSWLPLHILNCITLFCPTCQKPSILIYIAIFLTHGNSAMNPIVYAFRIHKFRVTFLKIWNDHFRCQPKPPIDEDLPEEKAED

Adenosine receptor A1 [2] = target: T2, Adenosine receptor A1 (Bos taurus, UniProt P28190); test: Affinity for Adenosine A1 receptor using [125I]APNEA in calf brain.
T2 sequence (P28190 whole entry): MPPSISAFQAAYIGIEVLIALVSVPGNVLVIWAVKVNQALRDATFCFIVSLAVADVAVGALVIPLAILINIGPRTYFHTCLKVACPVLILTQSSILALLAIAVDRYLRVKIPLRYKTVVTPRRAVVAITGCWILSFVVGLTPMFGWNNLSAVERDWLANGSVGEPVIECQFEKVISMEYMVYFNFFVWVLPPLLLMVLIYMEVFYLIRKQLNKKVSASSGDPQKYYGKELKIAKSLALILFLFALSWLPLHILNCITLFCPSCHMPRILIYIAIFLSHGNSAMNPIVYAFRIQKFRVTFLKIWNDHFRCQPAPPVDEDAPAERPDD
In short: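 Bovine cerebral cortex membranes were pretreated with adenosine deaminase (0.5 unit/mL, 20 min, 37 °C). Membranes (40 µg) were incubated with 125I-APNEA and competitor for 1 h at 37 °C. Separation was by dilution in cold Tris-HCl/MgCl2/EDTA buffer, pH 8.26, with 0.02% Chaps, then glass-filter filtration and gamma counting. Nonspecific binding was defined with 10⁻⁵ M (R)-PIA.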

Adenosine receptor A1 [3] = target: T1, Adenosine receptor A1; test: Affinity for adenosine A1 receptor using [3H]-N6 -(phenylisopropyl)-adenosine (R)-[3H]-PIA in rat brain.; format: tissue-based
In short: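 Rat cerebral cortex membranes were incubated with 1 nM (R)-[3H]PIA and a range of competitor concentrations. Each point was run in triplicate, in at least three separate experiments.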

Adenosine A2 receptor [4] = target: T3, Adenosine A2 receptor (Rattus norvegicus, UniProt P29276+P30543); test: Inhibitory affinity for Adenosine A2 receptor using [3H]N-ethyladenosine-5'-uronamide; format: protein assay
[5] = target: T4, Adenosine receptor A1 (Rattus norvegicus) (UniProt P25099); test: Inhibition of [125I]-APNEA binding to adenosine A1 receptor of rat brain at 50 nM
T4 sequence (whole entry): T1 sequence (P25099 whole entry)
In short: (§1)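 Adenosine deaminase-treated rat cerebral cortex membranes were exposed to the ligand for 45 min at 37 °C. They were washed three times, held in buffer with 10⁻⁴ M IBMX for 18 h at 25 °C, washed and re-treated with deaminase. Residual sites were measured by 125I-APNEA saturation (0.1–2.5 nM) against untreated membranes carried through the same procedure.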

[6] = target: Adenosine receptors; A1 & A2 (Rattus norvegicus) (UniProt P29276+P25099+P30543); test: Relative affinities for Adenosine A2 and Adenosine A1 receptors; format: protein assay
[7] = target: T4, Adenosine receptor A1 (Rattus norvegicus); test: Percentage inhibition of [125I]-APNEA binding to Adenosine A1 receptor from rat brain after 45 min incubation at 50 nM
In short: (§2)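 Rat cerebral cortex membranes pretreated with adenosine deaminase (0.5 unit/mL, 20 min, 37 °C). Incubated with ligand at the stated concentration for 45 min at 37 °C, then washed three times in Tris/MgCl2/EDTA buffer pH 8.26 with 0.02% Chaps. Then 10⁻⁴ M IBMX for 18 h at 25 °C, washed twice and deaminase-treated again. Untreated membranes went through every step as controls.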

[8] = target: T4, Adenosine receptor A1 (Rattus norvegicus); test: Percentage inhibition of [125I]APNEA binding to adenosine A1 receptor from rat brain after 45 min incubation at 500 nM; in short: as §1
Adenosine A2 receptor [9] = target: T3, Adenosine A2 receptor; test: Inhibition of [3H]N-ethyladenosine-5'-uronamide binding to Adenosine A2 receptor of rat striatal membrane
[10] = target: T4, Adenosine receptor A1 (Rattus norvegicus); test: Percentage inhibition of [125I]APNEA binding to Adenosine A1 receptor from rat brain after 45 min incubation at 10 nM; in short: as §2
[11] = target: T4, Adenosine receptor A1 (Rattus norvegicus); test: Percentage inhibition of [125I]APNEA binding to adenosine A1 receptor from rat brain after 45 min incubation at 10 nM; in short: as §2
[12] = target: T4, Adenosine receptor A1 (Rattus norvegicus); test: Percentage inhibition of [125I]APNEA binding to adenosine A1 receptor from rat brain after 45 min incubation at 1 nM
In short: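 Rat cerebral cortex membranes, pretreated with adenosine deaminase (0.5 unit/mL, 20 min, 37 °C), incubated with ligand 45 min at 37 °C. Washed three times in Tris/MgCl2/EDTA buffer pH 8.26 with 0.02% Chaps, then 10⁻⁴ M IBMX 18 h at 25 °C to strip reversible ligand. Washed, deaminase-treated again, then 125I-APNEA saturation binding (0.1–2.5 nM; nonspecific 10⁻⁵ M R-PIA). Inhibition is relative to untreated membranes carried through the same steps.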

| Ki (Adenosine receptor A1 [1]) | inhibition [5] | SMILES | also measured |
| --- | --- | --- | --- |
| 16.6 nM | – | CCCn1c(=O)c2[nH]c(-c3ccc(OCC(=O)NCCNC(=S)Nc4ccc(C#N)cc4)cc3)nc2n(CCC)c1=O | – |
| – | – | CCCn1c(=O)c2[nH]c(-c3ccc(OCC(=O)NCCNC(=O)c4ccc(CBr)cc4)cc3)nc2n(CCC)c1=O | Ki (Adenosine receptor A1 [2]): 10.1 nM |
| – | – | O=C(Cc1ccc(NC(=O)Cc2ccc(Nc3ncnc4c3ncn4C3O[C@H](CO)[C@@H](O)[C@H]3O)cc2)cc1)NCC/N=C(\S)Nc1c(F)c(F)c(F)c(F)c1F (stereo not given in full) | Ki (Adenosine receptor A1 [3]): 1.64 nM |
| 1.19 nM | – | O=C(Cc1ccc(NC(=O)Cc2ccc(Nc3ncnc4c3ncn4C3O[C@H](CO)[C@@H](O)[C@H]3O)cc2)cc1)NCCNC(=S)Nc1ccc(Br)cc1 (stereo not given in full) | – |
| 8.37 nM | 21% | O=C(Cc1ccc(Nc2ncnc3c2ncn3C2O[C@H](CO)[C@@H](O)[C@H]2O)cc1)ON1C(=O)CCC1=O (stereo not given in full) | – |
| 6.75 nM | – | O=C(Cc1ccc(NC(=O)Cc2ccc(Nc3ncnc4c3ncn4C3O[C@H](CO)[C@@H](O)[C@H]3O)cc2)cc1)NCCNC(=S)Nc1ccccc1F (stereo not given in full) | – |
| 37.8 nM | 15% | CCCn1c(=O)c2nc(-c3ccc(OCC(=O)NCCNC(=O)CCCN4C(=O)C=CC4=O)cc3)[nH]c2n(CCC)c1=O | – |
| 8.3 nM | 38% | O=C(CBr)NCCNC(=O)Cc1ccc(NC(=O)Cc2ccc(Nc3ncnc4c3ncn4C3O[C@H](CO)[C@@H](O)[C@H]3O)cc2)cc1 (stereo not given in full) | Ki (Adenosine A2 receptor [4]): 202 nM; Ratio [6]: 76 |
| 1.97 nM | – | O=C(Cc1ccc(NC(=O)Cc2ccc(Nc3ncnc4c3ncn4C3O[C@H](CO)[C@@H](O)[C@H]3O)cc2)cc1)NCC/N=C(\S)Nc1ccc([N+](=O)[O-])cc1 (stereo not given in full) | – |
| – | – | N#Cc1ccc(N/C(S)=N/CCNC(=O)Cc2ccc(NC(=O)Cc3ccc(Nc4ncnc5c4ncn5C4O[C@H](CO)[C@@H](O)[C@H]4O)cc3)cc2)cc1 (stereo not given in full) | Ki (Adenosine receptor A1 [3]): 2.66 nM |
| – | 9% | CCCn1c(=O)c2nc(-c3ccc(OCC(=O)NCCNC(=O)CNC(=O)CCCN4C(=O)C=CC4=O)cc3)[nH]c2n(CCC)c1=O | – |
| – | – | CCCn1c(=O)c2[nH]c(-c3ccc(OCC(=O)NCCNC(=O)CNC(=O)CCCN4C(=O)C=CC4=O)cc3)nc2n(CCC)c1=O | Ki (Adenosine receptor A1 [3]): 23.2 nM |
| 9.6 nM | 44% | O=C(Cc1ccc(Nc2ncnc3c2ncn3C2O[C@H](CO)[C@@H](O)[C@H]2O)cc1)Nc1ccc(CC(=O)ON2C(=O)CCC2=O)cc1 (stereo not given in full) | – |
| – | 3% | CCCn1c(=O)c2nc(-c3ccc(OCC(=O)NCCNC(=O)CCSSc4ccccn4)cc3)[nH]c2n(CCC)c1=O | – |
| 15.5 nM | – | CCCn1c(=O)c2nc(-c3ccc(OCC(=O)NCCN=C(S)Nc4ccc(F)cc4)cc3)[nH]c2n(CCC)c1=O | – |
| – | 16% | CCCn1c(=O)c2nc(-c3ccc(OCC(=O)NCCNC(=O)CBr)cc3)[nH]c2n(CCC)c1=O | – |
| – | – | O=C(Cc1ccc(NC(=O)Cc2ccc(Nc3ncnc4c3ncn4C3O[C@H](CO)[C@@H](O)[C@H]3O)cc2)cc1)NCC/N=C(\S)Nc1ccc(N=C=S)cc1 (stereo not given in full) | inhibition [10]: > 80%; inhibition [11]: > 80%; Ki (Adenosine A2 receptor [9]): 191 nM; inhibition [12]: 39% |

| SMILES | Ki (Adenosine receptor A1 [1]) | inhibition [5] | also measured |
| --- | --- | --- | --- |
| CCCn1c(=O)c2[nH]c(-c3ccc(OCC(=O)NCCNC(=O)Cc4ccc(NC(=S)Nc5ccc(N=C=S)cc5)cc4)cc3)nc2n(CCC)c1=O | 25 nM | – | – |
| CCCn1c(=O)c2nc(-c3ccc(OCC(=O)NCCNC(=O)C/N=C(\S)Nc4ccc(N=C=S)cc4)cc3)[nH]c2n(CCC)c1=O | – | 50% | Ki (Adenosine A2 receptor [4]): 472 nM; Ratio [6]: 69 |
| CCCn1c(=O)c2nc(-c3ccc(OCC(=O)NCCN=C(S)Nc4ccc(N=C=S)cc4)cc3)[nH]c2n(CCC)c1=O | – | 29% | inhibition [7]: 63%; inhibition [8]: 73%; Ki (Adenosine A2 receptor [9]): 321 nM; Ratio [6]: 48.6 |
